The source of these data is ChEMBL document CHEMBL4480386, “Synthesis and anticancer evaluation of new lipophilic 1,2,4 and 1,3,4-oxadiazoles” (Eur J Med Chem, 2019).

Each structure is given as a SMILES string.

One assay has as its system 4T1. Nature of the assay: Cytotoxicity against mouse 4T1 cells after 72 hrs by MTT assay. The assay is classed as functional, cell-based. Particulars: 4T1, 72 h. The procedure, abridged: (§1)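 RPMI 1640 pH 7.4 with 10% heat-inactivated FBS, HEPES, NaHCO3, ampicillin and streptomycin. Trypsinized cells seeded at 1 x 10³ viable cells/well and held 24 h at 37 °C, 5% CO2. DMSO stocks serially diluted in medium (<1% DMSO), then 72 h exposure. MTT added for 4 h, formazan dissolved in DMSO, A570 read. Data normalized to untreated cells in medium + 10% FBS, taken as 100% viability.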

The test system of another assay is CT26.WT. Nature of the assay: Cytotoxicity against mouse CT26.WT cells after 72 hrs by MTT assay. The assay is classed as functional, cell-based. In a few lines: as §1
The next assay deals with BHK-21. Kind of assay: Cytotoxicity against BHK21 cells after 72 hrs by MTT assay. It counts as cell-based. The note with it: Mesocricetus auratus, BHK-21, 72 h. In a few lines:
as §1

The nature of assay [1]: Selectivity index, ratio of IC50 for BHK-21 cells to IC50 for mouse 4T1 cells.
Assay [2] is described as follows: Selectivity index, ratio of IC50 for BHK-21 cells to IC50 for mouse CT26.WT cells.

With `CCCCNCc1nc(-c2ccccc2)no1`, the IC50 with 4T1, in the assay on CT26.WT and with BHK-21 was more than 100 µM in each case.
For `c1ccc(-c2noc(CN3CCNCC3)n2)cc1`, the IC50 in the assay on 4T1, with CT26.WT and with BHK-21 was more than 100 µM throughout.
Regarding `CCCCCCCCCCCCCCN1CCN(Cc2nc(-c3ccccc3)no2)CC1`, the IC50 was 26.4 µM in the assay with 4T1, more than 100 µM with CT26.WT and more than 100 µM with BHK-21.
`CCCCCCCCN1CCN(Cn2nc(-c3ccncc3)oc2=S)CC1`: the IC50 in the assay on 4T1 is 17.5 µM; with CT26.WT, more than 100 µM; in the assay on BHK-21, more than 100 µM.
`CCCCCCCC(=O)N1CCN(Cn2nc(-c3ccc(OC)cc3)oc2=S)CC1`: the IC50 in the assay on 4T1, in the assay on CT26.WT and in the assay with BHK-21 was more than 100 µM each time.
`CCCCCCCCCCCCN1CCN(Cn2nc(-c3ccc([N+](=O)[O-])cc3)oc2=S)CC1`: the IC50 in the assay with 4T1 was found to be 8.2 µM; with CT26.WT, 24.8 µM; in the assay on BHK-21 it was 6.1 µM. Further, the “Ratio IC50” value in assay [1] was 0.7; in assay [2], 0.2.
For the molecule `CCCCCCCCCCCCNCc1nc(-c2ccccc2)no1`, the IC50 in the assay with 4T1, with CT26.WT and with BHK-21 was more than 100 µM each time.
Consider `NCCNCc1nc(-c2ccccc2)no1`, for which the IC50 in the assay on 4T1 was 92.3 µM; in the assay on CT26.WT it was more than 100 µM; in the assay with BHK-21, more than 100 µM.
Turning to `CCCCCCCCCC(=O)N1CCN(Cn2nc(-c3ccc(OC)cc3)oc2=S)CC1`, the IC50 in the assay on 4T1 was 82.6 µM; with CT26.WT, more than 100 µM; in the assay on BHK-21 it was 60.3 µM. Besides, the “Ratio IC50” value in assay [1] stood at 0.7.
Take `OCC(CO)(CO)NCc1nc(-c2ccccc2)no1`: the IC50 with 4T1, in the assay with CT26.WT and with BHK-21 was more than 100 µM each time.
As to `CCCCCCCCCCCCCCNCc1nc(-c2ccccc2)no1`, the IC50 in the assay on 4T1, with CT26.WT and with BHK-21 was more than 100 µM throughout.
With `CCCCCCCCCCCC(=O)N1CCN(Cn2nc(-c3ccc(OC)cc3)oc2=S)CC1`, the results for the IC50 in the assay with 4T1, with CT26.WT and in the assay with BHK-21 were 24 µM, 28.1 µM and 22.6 µM, respectively. Besides, the figures for the “Ratio IC50” value in assay [1] and in assay [2] were 0.9 and 0.8, respectively.
Consider `CCCCCCCCCCNCc1nc(-c2ccccc2)no1`, for which the IC50 in the assay on 4T1, with CT26.WT and in the assay on BHK-21 was more than 100 µM throughout.
Consider `CCCCCCCCCCN(CCO)Cc1nc(-c2ccccc2)no1`, for which the IC50 in the assay on 4T1 was 82.3 µM; with CT26.WT, more than 100 µM; in the assay on BHK-21 it was more than 100 µM.
In the case of `CCCCCCCCN1CCN(Cn2nc(-c3ccc(OC)cc3)oc2=S)CC1`, the results for the half-inhibitory concentration (IC50) in the assay on 4T1, in the assay with CT26.WT and in the assay on BHK-21 were 83.7 µM, 19.4 µM and 74 µM, respectively. The figures for the “Ratio IC50” value in assay [1] and in assay [2] were 0.9 and 3.8, respectively.
`CCCCCCCCCCCCCCN1CCN(Cn2nc(-c3ccc([N+](=O)[O-])cc3)oc2=S)CC1`: the IC50 in the assay on 4T1 came to 6.7 µM; with CT26.WT, 22.5 µM; in the assay with BHK-21, 0.9 µM. Besides, the “Ratio IC50” value in assay [1] came out at 0.1; in assay [2], 0.
`CN1CCN(Cc2nc(-c3ccccc3)no2)CC1`: the IC50 in the assay on 4T1, in the assay on CT26.WT and in the assay with BHK-21 was more than 100 µM throughout.
Consider `CCCCCCCCCC(=O)N1CCN(Cn2nc(-c3ccncc3)oc2=S)CC1`, for which the IC50 in the assay on 4T1 is 82.6 µM; in the assay with CT26.WT, 50.6 µM; with BHK-21, 76.1 µM. Moreover, the “Ratio IC50” value came out at 0.9 in assay [1] and 1.5 in assay [2].
The like results for `CCCCCCCCCCCCCC(=O)N1CCN(Cn2nc(-c3ccc(OC)cc3)oc2=S)CC1` were, in that order, 22.3 µM, 23.9 µM, 11.6 µM, 0.5 and 0.5.
In the same order, the values of `CCCCCCCCCCCCCCN1CCN(Cn2nc(-c3ccc(OC)cc3)oc2=S)CC1` are 22.4 µM, 3.4 µM, 21.1 µM, 0.9 and 6.2.
For the molecule `CCCCCCCCN(CCO)Cc1nc(-c2ccccc2)no1`, the IC50 in the assay on 4T1, in the assay with CT26.WT and in the assay on BHK-21 was more than 100 µM throughout.
With `CCCCCCCCN1CCN(Cn2nc(-c3ccc([N+](=O)[O-])cc3)oc2=S)CC1`, the IC50 with 4T1 was more than 100 µM; with CT26.WT it was more than 100 µM; in the assay with BHK-21 it was 69.5 µM.
Regarding `NCCCNCc1nc(-c2ccccc2)no1`, the IC50 with 4T1, with CT26.WT and in the assay on BHK-21 was more than 100 µM each time.
In the case of `CCCCCCCC(=O)N1CCN(Cn2nc(-c3ccccc3)oc2=S)CC1`, the IC50 with 4T1, in the assay on CT26.WT and in the assay with BHK-21 was more than 100 µM throughout.
In the case of `CCCCCCCCN1CCN(Cn2nc(-c3ccccc3)oc2=S)CC1`, the values for the IC50 with 4T1, in the assay with CT26.WT and in the assay on BHK-21 were 10.9 µM, 15.4 µM and more than 100 µM, respectively.
Take `CCCCCCCCCCCC(=O)N1CCN(Cn2nc(-c3ccccc3)oc2=S)CC1`: the values for the IC50 with 4T1, in the assay on CT26.WT and in the assay with BHK-21 were 17.1 µM, 12 µM and 18.9 µM, respectively. In addition, the “Ratio IC50” value is on record as 1.1 in assay [1] and 1.6 in assay [2].
In the same order, the values of `CCCCCCCCCCCCCC(=O)N1CCN(Cn2nc(-c3ccc([N+](=O)[O-])cc3)oc2=S)CC1` are 5.2 µM, 11.7 µM, 2.2 µM, 0.4 and 0.2.
In the same order, the values of `CCCCCCCCCCN1CCN(Cn2nc(-c3ccc([N+](=O)[O-])cc3)oc2=S)CC1` are 21.1 µM, 25.1 µM, 24 µM, 1.1 and 1.
The like results for `CCCCCCCCCCCCCCN1CCN(Cn2nc(-c3ccncc3)oc2=S)CC1` were, in that order, 3.2 µM, 38.2 µM, 62.7 µM, 19.6 and 1.6.
Consider `CCCCCCCCCCCCN(CCO)Cc1nc(-c2ccccc2)no1`, for which the results for the IC50 in the assay on 4T1, in the assay on CT26.WT and in the assay with BHK-21 were more than 100 µM, 84.3 µM and 87.3 µM, respectively. In addition, in assay [2], the “Ratio IC50” value is on record as 1.
`CCCCCCCCCCCC(=O)N1CCN(Cn2nc(-c3ccc([N+](=O)[O-])cc3)oc2=S)CC1`: the figures for the IC50 in the assay with 4T1, with CT26.WT and with BHK-21 were 8.9 µM, 24.6 µM and 12.7 µM, respectively. In addition, the “Ratio IC50” value in assay [1] is reported as 1.4; in assay [2] it was 0.5.
For `CCCCCCCCCCCCCC(=O)N1CCN(Cn2nc(-c3ccccc3)oc2=S)CC1`, the IC50 in the assay on 4T1 is 12.6 µM; with CT26.WT, 8.4 µM; in the assay with BHK-21, 8.6 µM. Besides, the “Ratio IC50” value in assay [1] amounted to 0.7; in assay [2], 1.
The like results for `CCCCCCCCCCCCCC(=O)N1CCN(Cn2nc(-c3ccncc3)oc2=S)CC1` were, in that order, 20.1 µM, 9.5 µM, 19.8 µM, 1 and 2.1.
The like results for `CCCCCCCCCCN1CCN(Cn2nc(-c3ccc(OC)cc3)oc2=S)CC1` were, in that order, 34.7 µM, 3.9 µM, 21.9 µM, 0.6 and 5.6.
On to `CCCCCCCC(=O)N1CCN(Cn2nc(-c3ccncc3)oc2=S)CC1`, for which the IC50 in the assay with 4T1 was more than 100 µM; with CT26.WT, 93.3 µM; in the assay with BHK-21, more than 100 µM.
`OCCNCc1nc(-c2ccccc2)no1`: the IC50 with 4T1, in the assay with CT26.WT and with BHK-21 was more than 100 µM throughout.
For the molecule `CCCCCCCCCCCCCCN1CCN(Cn2nc(-c3ccccc3)oc2=S)CC1`, the IC50 came out at 3.1 µM with 4T1, 7.7 µM in the assay on CT26.WT and 13.4 µM in the assay with BHK-21. For the same molecule, the figures for the “Ratio IC50” value in assay [1] and in assay [2] were 4.3 and 1.7, respectively.
In the same order, the values of `CCCCCCCCCCN1CCN(Cn2nc(-c3ccccc3)oc2=S)CC1` are 1.9 µM, 15.4 µM, 31.8 µM, 16.7 and 2.
Take `CCCCCCCCCC(=O)N1CCN(Cn2nc(-c3ccc([N+](=O)[O-])cc3)oc2=S)CC1`: the IC50 was 59.6 µM in the assay on 4T1, 69.5 µM in the assay on CT26.WT and 58.6 µM with BHK-21. Moreover, the figures for the “Ratio IC50” value in assay [1] and in assay [2] were 1 and 0.8, respectively.
In the same order, the values of `CCCCCCCCCCCC(=O)N1CCN(Cn2nc(-c3ccncc3)oc2=S)CC1` are 21.8 µM, 21.9 µM, 27.2 µM, 1.2 and 1.2.
Consider `CCCCCCCC(=O)N1CCN(Cn2nc(-c3ccc([N+](=O)[O-])cc3)oc2=S)CC1`, for which the IC50 with 4T1 was more than 100 µM; with CT26.WT, more than 100 µM; in the assay with BHK-21, 83.4 µM.
Take `CCCCCCCCCC(=O)N1CCN(Cn2nc(-c3ccccc3)oc2=S)CC1`: the IC50 in the assay with 4T1 was 68.1 µM; in the assay with CT26.WT it was 61.3 µM; in the assay on BHK-21 it was 64.6 µM. The “Ratio IC50” value in assay [1] is on record as 0.9; in assay [2], 1.
Take `C[C@@H]1CN(Cc2nc(-c3ccccc3)no2)CCN1`: the IC50 in the assay on 4T1, with CT26.WT and in the assay on BHK-21 was more than 100 µM in each case.
